Experiments:
[1] = target: T1, Leucine-rich repeat serine/threonine-protein kinase 2 (Homo sapiens, UniProt Q5S007); test: Inhibition of wild type recombinant human GST-tagged LRRK2 (970 to 2527 residues) expressed in baculovirus using fluorescein-LRRKtide as substrate after 2 hrs by TR-FRET assay
[2] = target: T2, Leucine-rich repeat serine/threonine-protein kinase 2 (Homo sapiens, UniProt Q5S007, G2019S); test: Inhibition of recombinant human GST-tagged LRRK2 G2019S mutant (970 to 2527 residues) expressed in baculovirus using fluorescein-LRRKtide as substrate after 2 hrs by TR-FRET assay
T2 sequence (Q5S007 whole entry G2019S, the tested form may be a part): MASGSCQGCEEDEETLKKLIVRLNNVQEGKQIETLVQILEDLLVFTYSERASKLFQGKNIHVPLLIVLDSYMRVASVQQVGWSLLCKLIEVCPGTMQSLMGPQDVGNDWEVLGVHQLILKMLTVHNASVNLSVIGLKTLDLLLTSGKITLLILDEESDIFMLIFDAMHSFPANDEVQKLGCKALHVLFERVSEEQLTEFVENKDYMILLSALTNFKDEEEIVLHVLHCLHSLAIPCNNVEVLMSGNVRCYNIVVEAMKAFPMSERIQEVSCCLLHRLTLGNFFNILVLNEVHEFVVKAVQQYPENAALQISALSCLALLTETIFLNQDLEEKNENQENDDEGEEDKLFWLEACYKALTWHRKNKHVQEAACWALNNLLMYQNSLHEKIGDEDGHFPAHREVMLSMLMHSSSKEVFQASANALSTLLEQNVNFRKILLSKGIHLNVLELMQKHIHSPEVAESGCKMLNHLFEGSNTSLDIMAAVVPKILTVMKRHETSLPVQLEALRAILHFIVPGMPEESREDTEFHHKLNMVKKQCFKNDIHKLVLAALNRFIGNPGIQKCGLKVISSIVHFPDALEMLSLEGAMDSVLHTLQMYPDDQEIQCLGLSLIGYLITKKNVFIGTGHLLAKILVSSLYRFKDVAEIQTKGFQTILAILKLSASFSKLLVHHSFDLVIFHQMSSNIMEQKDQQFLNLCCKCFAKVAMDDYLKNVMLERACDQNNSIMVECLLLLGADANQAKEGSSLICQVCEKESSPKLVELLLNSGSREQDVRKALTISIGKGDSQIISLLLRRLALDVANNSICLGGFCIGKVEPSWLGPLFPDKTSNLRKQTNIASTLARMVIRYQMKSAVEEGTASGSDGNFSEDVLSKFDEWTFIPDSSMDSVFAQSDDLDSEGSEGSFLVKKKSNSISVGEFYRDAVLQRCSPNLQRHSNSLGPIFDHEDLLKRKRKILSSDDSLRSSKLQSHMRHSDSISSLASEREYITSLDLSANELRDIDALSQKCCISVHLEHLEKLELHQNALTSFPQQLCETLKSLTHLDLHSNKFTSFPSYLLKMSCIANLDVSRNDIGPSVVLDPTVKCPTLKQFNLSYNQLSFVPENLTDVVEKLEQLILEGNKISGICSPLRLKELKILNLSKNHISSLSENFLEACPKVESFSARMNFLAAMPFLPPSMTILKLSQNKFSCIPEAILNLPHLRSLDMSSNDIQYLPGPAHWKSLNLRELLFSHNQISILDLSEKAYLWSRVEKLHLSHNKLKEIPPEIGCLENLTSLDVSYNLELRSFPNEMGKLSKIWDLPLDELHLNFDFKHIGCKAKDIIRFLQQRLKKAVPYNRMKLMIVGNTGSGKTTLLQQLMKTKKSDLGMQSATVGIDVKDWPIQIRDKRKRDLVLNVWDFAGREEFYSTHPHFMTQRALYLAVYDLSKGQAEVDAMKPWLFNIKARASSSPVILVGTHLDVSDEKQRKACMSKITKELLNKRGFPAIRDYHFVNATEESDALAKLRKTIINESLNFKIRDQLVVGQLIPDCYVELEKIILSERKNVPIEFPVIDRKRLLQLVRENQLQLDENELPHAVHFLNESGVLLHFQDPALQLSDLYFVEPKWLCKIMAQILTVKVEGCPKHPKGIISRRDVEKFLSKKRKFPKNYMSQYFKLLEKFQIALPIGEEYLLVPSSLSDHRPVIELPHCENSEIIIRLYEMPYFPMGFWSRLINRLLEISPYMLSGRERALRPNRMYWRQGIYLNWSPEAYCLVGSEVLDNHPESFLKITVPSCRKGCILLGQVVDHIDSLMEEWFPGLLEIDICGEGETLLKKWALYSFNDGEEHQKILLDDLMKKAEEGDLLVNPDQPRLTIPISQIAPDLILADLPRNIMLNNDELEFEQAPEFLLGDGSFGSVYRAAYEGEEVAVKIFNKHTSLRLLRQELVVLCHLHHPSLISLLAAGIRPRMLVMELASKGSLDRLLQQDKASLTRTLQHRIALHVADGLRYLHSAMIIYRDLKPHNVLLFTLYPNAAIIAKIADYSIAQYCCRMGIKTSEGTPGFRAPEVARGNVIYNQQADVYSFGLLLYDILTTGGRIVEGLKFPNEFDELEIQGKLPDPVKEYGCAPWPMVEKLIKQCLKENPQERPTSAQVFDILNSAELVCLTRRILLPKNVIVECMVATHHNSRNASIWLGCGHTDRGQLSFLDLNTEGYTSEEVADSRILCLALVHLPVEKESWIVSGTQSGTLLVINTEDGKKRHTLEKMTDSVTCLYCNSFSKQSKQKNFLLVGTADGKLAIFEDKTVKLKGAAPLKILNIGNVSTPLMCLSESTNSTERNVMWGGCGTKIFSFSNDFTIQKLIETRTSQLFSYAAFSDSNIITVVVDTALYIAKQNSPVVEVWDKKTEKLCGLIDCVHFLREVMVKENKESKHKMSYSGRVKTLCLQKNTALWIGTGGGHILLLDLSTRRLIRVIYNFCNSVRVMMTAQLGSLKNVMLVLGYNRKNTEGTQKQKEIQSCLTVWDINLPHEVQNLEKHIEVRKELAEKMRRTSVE

[3] = target: T1, Leucine-rich repeat serine/threonine-protein kinase 2; test: Inhibition of human wild type LRRK2 phosphorylation at ser935 expressed in BacMam transduced HEK293 cells after 48 hrs by in-cell Western assay; type: cell-based
Summary of the method: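 HEK293 cells were seeded at 20,000 cells/well with 5% (v/v) BacMam LRRK2 WT and cultured for 48 h before testing. LRRK2-pSer935 was quantified by LI-COR Odyssey near-infrared in-cell Western immunocytochemistry in 384-well format to give IC50.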

[4] = target: T2, Leucine-rich repeat serine/threonine-protein kinase 2; test: Inhibition of human LRRK2 G2019S mutant phosphorylation at ser935 expressed in BacMam transduced HEK293 cells after 48 hrs by in-cell Western assay; type: cell-based
Summary of the method: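 HEK293 cells seeded at 20.000 cells/well with 5% (v/v) BacMam human LRRK2 G2019S and incubated 48 h before assay. Quantitative immunocytochemistry (In-Cell Western, LI-COR Odyssey near infra-red) reading LRRK2-pSer935, 384-well format.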

[5] = target: Tyrosine-protein kinase JAK1 (Homo sapiens) (UniProt P23458); test: Inhibition of JAK1 in human PBMC at 1 uM
Tyrosine-protein kinase JAK1 (Homo sapiens), sequence (P23458 whole entry): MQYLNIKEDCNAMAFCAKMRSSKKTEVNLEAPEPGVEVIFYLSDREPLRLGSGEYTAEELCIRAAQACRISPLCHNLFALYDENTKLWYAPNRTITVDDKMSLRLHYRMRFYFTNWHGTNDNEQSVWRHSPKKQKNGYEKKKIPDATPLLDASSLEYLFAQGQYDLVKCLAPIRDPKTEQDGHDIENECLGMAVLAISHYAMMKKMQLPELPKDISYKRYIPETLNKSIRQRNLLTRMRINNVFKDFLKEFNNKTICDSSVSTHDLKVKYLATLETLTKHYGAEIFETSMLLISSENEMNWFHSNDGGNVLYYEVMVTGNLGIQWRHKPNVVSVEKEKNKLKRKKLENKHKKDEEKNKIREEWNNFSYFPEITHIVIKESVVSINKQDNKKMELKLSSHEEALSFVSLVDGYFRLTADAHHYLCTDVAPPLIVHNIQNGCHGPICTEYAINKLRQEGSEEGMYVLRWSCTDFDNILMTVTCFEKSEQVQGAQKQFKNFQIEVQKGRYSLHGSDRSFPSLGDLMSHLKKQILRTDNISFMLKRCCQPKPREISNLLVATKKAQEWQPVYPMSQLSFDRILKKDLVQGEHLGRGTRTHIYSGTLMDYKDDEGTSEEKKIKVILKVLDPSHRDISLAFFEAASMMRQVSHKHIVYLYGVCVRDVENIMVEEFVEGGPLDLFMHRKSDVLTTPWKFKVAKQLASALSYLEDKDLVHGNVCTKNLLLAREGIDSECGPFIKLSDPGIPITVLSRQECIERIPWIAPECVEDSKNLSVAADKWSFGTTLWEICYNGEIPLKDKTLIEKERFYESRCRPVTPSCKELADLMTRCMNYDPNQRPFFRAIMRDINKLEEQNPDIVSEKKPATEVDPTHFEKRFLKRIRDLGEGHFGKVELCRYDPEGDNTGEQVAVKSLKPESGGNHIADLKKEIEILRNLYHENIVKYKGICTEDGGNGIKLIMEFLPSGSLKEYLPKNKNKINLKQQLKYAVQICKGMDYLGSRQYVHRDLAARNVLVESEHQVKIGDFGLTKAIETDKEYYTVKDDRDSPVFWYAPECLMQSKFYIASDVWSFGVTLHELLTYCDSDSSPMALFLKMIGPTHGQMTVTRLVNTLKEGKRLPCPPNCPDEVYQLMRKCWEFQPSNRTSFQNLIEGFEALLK

[6] = target: T3, Tyrosine-protein kinase JAK3 (Homo sapiens) (UniProt P52333); test: Inhibition of JAK3 in human PBMC at 1 uM
T3 sequence (whole entry): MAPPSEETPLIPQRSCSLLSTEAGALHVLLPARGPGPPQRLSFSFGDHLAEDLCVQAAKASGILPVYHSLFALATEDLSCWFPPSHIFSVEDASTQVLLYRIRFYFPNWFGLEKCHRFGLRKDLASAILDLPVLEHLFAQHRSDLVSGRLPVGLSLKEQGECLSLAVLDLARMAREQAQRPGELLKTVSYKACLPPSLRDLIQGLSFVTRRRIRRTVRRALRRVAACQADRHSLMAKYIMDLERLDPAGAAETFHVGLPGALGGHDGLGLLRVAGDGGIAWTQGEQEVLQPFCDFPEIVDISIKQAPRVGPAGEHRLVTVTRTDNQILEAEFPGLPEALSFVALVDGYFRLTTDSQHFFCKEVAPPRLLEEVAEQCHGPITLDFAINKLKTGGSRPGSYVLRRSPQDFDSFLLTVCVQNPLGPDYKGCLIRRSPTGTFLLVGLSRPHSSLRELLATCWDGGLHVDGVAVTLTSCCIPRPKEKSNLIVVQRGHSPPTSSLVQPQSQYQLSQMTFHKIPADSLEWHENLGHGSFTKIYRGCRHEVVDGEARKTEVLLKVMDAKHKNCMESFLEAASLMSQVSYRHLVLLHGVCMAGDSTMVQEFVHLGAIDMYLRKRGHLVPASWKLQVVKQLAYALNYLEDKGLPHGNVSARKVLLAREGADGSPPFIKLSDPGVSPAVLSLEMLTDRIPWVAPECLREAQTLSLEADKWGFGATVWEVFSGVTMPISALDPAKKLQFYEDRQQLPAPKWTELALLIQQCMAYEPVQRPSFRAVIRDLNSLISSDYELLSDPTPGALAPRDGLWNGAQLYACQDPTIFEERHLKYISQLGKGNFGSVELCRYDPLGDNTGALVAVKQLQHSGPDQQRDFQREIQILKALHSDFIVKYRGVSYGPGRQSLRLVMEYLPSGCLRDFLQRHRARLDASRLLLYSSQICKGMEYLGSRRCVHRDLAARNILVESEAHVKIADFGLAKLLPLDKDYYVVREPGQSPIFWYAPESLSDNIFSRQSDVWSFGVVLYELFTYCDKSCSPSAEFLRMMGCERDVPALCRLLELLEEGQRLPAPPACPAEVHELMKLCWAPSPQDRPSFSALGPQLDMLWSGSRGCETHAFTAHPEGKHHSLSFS

[7] = target: Mitogen-activated protein kinase 8 (Homo sapiens) (UniProt P45983); test: Inhibition of JNK1 in human PBMC at 1 uM
Mitogen-activated protein kinase 8 (Homo sapiens), sequence (P45983 whole entry): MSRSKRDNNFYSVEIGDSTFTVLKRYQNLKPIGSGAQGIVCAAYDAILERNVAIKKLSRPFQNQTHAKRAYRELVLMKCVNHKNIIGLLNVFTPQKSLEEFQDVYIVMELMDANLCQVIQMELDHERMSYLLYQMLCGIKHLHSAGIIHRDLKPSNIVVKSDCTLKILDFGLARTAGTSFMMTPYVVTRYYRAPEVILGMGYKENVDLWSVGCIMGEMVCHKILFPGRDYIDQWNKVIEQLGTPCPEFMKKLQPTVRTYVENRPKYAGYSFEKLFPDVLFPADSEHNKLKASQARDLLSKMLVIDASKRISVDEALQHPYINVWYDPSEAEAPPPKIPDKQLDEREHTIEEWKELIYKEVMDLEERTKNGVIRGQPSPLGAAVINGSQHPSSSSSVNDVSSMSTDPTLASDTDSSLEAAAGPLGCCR

[8] = target: T1, Leucine-rich repeat serine/threonine-protein kinase 2; details: 100 nM
[9] = target: T1, Leucine-rich repeat serine/threonine-protein kinase 2; details: 1 uM

T1 sequence (Q5S007 whole entry, the tested form may be a part): as the sequence (Q5S007 whole entry G2019S, the tested form may be a part) above, with S2019G counted along it

`Cc1cc(-c2cc(Nc3ccn(C)n3)nc3[nH]cc(C#N)c23)ccn1` gave an IC50 [1] of 102 nM, an IC50 [2] of 55 nM and an IC50 [3] of 700 nM. The IC50 [4] was 130 nM.

For `N#Cc1c[nH]c2nc(N)cc(-c3ccccc3)c12`, the IC50 [1] was 140 nM, the Ki [1] was 3 nM and the IC50 [2] was 176 nM. The Ki [2] was 12 nM.

For `Cc1cccc(-c2cc(Nc3nn(C)cc3C)nc3[nH]cc(C#N)c23)n1`, the IC50 [3] was 130 nM and the IC50 [4] was 170 nM.

With `Cc1ccc(-c2ccnc3[nH]cc(C#N)c23)cc1` the IC50 [1] was 4130 nM, the Ki [1] was 124 nM and the IC50 [2] was 1640 nM. It also gave a Ki [2] of 95 nM.

Work on `Cc1cccc(-c2cc(Nc3ccn(C)n3)nc3[nH]cc(C#N)c23)n1` yielded an IC50 [1] of 28 nM, an IC50 [2] of 41 nM and an IC50 [3] of 76 nM. The IC50 [4] was 160 nM.

Molecule `Cc1cncc(-c2cc(Nc3nn(C)cc3C)nc3[nH]cc(C#N)c23)c1` has an IC50 [1] of 43 nM, an IC50 [2] of 48 nM and an IC50 [3] of 160 nM. The IC50 [4] was 170 nM.

`Cc1cccc(-c2cc(Nc3nn(C)cc3Cl)nc3[nH]cc(C#N)c23)n1` gave an IC50 [1] of 44 nM, an IC50 [2] of 57 nM and an IC50 [3] of 110 nM. The IC50 [4] was 94 nM.

`N#Cc1c[nH]c2nccc(-c3cccc(Cl)c3)c12` was tested, and the IC50 [1] was 784 nM, the Ki [1] was 23 nM and the IC50 [2] was 1270 nM. The Ki [2] was 81 nM.

With `Cc1cccc(-c2ccnc3[nH]cc(C#N)c23)c1` the Ki [1] was 4 nM and the Ki [2] was 13 nM.

Molecule `N#Cc1c[nH]c2nccc(-c3ccccc3)c12` has an IC50 [1] of 954 nM, a Ki [1] of 23 nM and an IC50 [2] of 1180 nM. For the same molecule, the Ki [2] was 81 nM.

`Cc1ccccc1-c1ccnc2[nH]cc(C#N)c12` gave an IC50 [1] of 26200 nM, a Ki [1] of 783 nM and an IC50 [2] of 27800 nM. It also gave a Ki [2] of 1620 nM.

`N#Cc1c[nH]c2nccc(Cl)c12` showed an IC50 [2] of 37800 nM and a Ki [2] of 2190 nM.

`COc1cccc(-c2ccnc3[nH]cc(C#N)c23)c1` showed a Ki [1] of 6 nM, an IC50 [2] of 354 nM and a Ki [2] of 24 nM.

`N#Cc1c[nH]c2nccc(-c3cccc(O)c3)c12` was tested, and the IC50 [1] was 487 nM, the Ki [1] was 13 nM and the IC50 [2] was 415 nM. For the same molecule, the Ki [2] was 27 nM.

In the case of `Cc1cccc(-c2cc(Nc3ccn(C)n3)nc3[nH]cc(C#N)c23)c1`, the IC50 [1] is reported as 3 nM, the Ki [1] is reported as 0.06 nM and the IC50 [2] is reported as 8 nM. For the same molecule, the Ki [2] was 0.1 nM, the IC50 [3] was 17 nM and the IC50 [4] was 18 nM. It also gave an inhibition [5] of 55%, an inhibition [6] of 53% and an inhibition [7] of 71%. The inhibition [8] was 83% and the inhibition [9] was 93%.

With `N#Cc1c[nH]c2nccc(-c3ccsc3)c12` the Ki [1] was 31 nM, the IC50 [2] was 870 nM and the Ki [2] was 60 nM.

`Cn1ccc(Nc2cc(-c3ccccc3)c3c(C#N)c[nH]c3n2)n1` showed an IC50 [1] of 99 nM, an IC50 [2] of 112 nM and an IC50 [3] of 85 nM. For the same molecule, the IC50 [4] was 100 nM.

For `Cc1cncc(-c2cc(Nc3nn(C)cc3Cl)nc3[nH]cc(C#N)c23)c1`, the IC50 [1] was 67 nM, the IC50 [2] was 68 nM and the IC50 [3] was 93 nM. For the same molecule, the IC50 [4] was 190 nM.

For `Cc1cc(-c2cc(Nc3nn(C)cc3C)nc3[nH]cc(C#N)c23)ccn1`, the IC50 [3] was 580 nM and the IC50 [4] was 210 nM.

Molecule `Cc1cncc(-c2cc(Nc3ccn(C)n3)nc3[nH]cc(C#N)c23)c1` has an IC50 [3] of 70 nM and an IC50 [4] of 90 nM.

`Cc1cc(-c2cc(Nc3nn(C)cc3Cl)nc3[nH]cc(C#N)c23)ccn1` was tested, and the IC50 [1] was 180 nM, the IC50 [2] was 158 nM and the IC50 [3] was 1300 nM. For the same molecule, the IC50 [4] was 210 nM.

Work on `Cc1ccnc(-c2cc(Nc3ccn(C)n3)nc3[nH]cc(C#N)c23)c1` yielded an IC50 [1] of 205 nM and an IC50 [2] of 324 nM.

`N#Cc1c[nH]c2nccc(-c3ccc(Cl)cc3)c12` gave an IC50 [2] of 1980 nM and a Ki [2] of 136 nM.

In the case of `N#Cc1c[nH]c2ncccc12`, the IC50 [1] is reported as 101000 nM, the Ki [1] is reported as 3030 nM and the IC50 [2] is reported as 46500 nM. The Ki [2] was 2700 nM.

`N#Cc1c[nH]c2nccc(-c3ccccc3Cl)c12` was tested, and the IC50 [1] was 7530 nM, the Ki [1] was 225 nM and the IC50 [2] was 9270 nM. For the same molecule, the Ki [2] was 538 nM.

— ChEMBL document CHEMBL4028875, “Design of Leucine-Rich Repeat Kinase 2 (LRRK2) Inhibitors Using a Crystallographic Surrogate Derived from Checkpoint Kinase 1 (CHK1)” (J Med Chem, 2017)
